Reference: ChEMBL document CHEMBL1135527, “Synthesis and evaluation of 2'-substituted 4-(4'-carboxy- or 4'-carboxymethylbenzylidene)-N-acylpiperidines: highly potent and in vivo active steroid 5alpha-reductase type 2 inhibitors” (J Med Chem, 2002)

Key:
[1] = system: Rattus norvegicus; assay: In vivo ventral prostate weights in juvenile castrated rats treated with testosterone propionate (11.3 mg/kg) + compound, by subcutaneous administration; format: functional, Prostate gland
[2] = system: Rattus norvegicus; assay: Mean percentage of inhibition of the T-induced hypertrophic response was calculated according to the equation %inhibition = 100 x (Ct-D)/(Ct-Cc) at a dose 1 mg/kg by subcutaneous administration; format: functional; details: sc
In short: (§1)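 Male rats castrated at 21 days old by scrotal incision under ether anaesthesia; eight groups of eight. One week later, testosterone propionate 1 mg/kg and test agent or vehicle in oil given once daily for 4 days. Testosterone and test agent were given by separate sc injections, or the test agent was given orally. Test doses 11.3–12.2 mg/kg, 10 times equimolar to finasteride 1 mg/kg.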

[3] = system: Rattus norvegicus; assay: In vivo ventral prostate weights in juvenile castrated rats treated with testosterone propionate (11.3 mg/kg) compound, by subcutaneous administration; format: functional, Prostate gland; in short: as §1
[4] = system: Rattus norvegicus; assay: Mean percentage of inhibition of the T-induced hypertrophic response was calculated according to the equation %inhibition = 100 x (Ct-D)/(Ct-Cc) at a dose 11.8 mg/kg by subcutaneous administration; format: functional; details: sc; in short: as §1
[5] = molecular target: T1, 3-oxo-5-alpha-steroid 4-dehydrogenase 2 (Homo sapiens, UniProt P31213); assay: Inhibition of Steroid 5-alpha-reductase type 2 from human benign prostatic hyperplasia (BPH) tissue
T1 sequence (P31213 whole entry): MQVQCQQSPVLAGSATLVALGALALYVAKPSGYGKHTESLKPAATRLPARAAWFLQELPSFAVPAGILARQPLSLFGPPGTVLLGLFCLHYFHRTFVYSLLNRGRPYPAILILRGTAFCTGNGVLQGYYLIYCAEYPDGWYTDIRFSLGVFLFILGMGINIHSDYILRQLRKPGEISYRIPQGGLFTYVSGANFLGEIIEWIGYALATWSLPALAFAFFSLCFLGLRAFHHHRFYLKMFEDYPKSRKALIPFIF
In short: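 Human BPH prostate 105000g pellet (nuclei, mitochondria, microsomes) prepared in citrate buffer pH 5.5. Incubation of about 125 μg protein for 30 min at 37 °C in 40 mM citrate pH 5.5 with 100 μM NADPH, 0.21 μM [1,2-³H]testosterone and 2% DMSO. Reaction stopped with NaOH, steroids extracted with ether, T/DHT separated by radio-HPLC. Single 10 μM test or IC50; duplicates.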

[6] = molecular target: T2, 3-oxo-5-alpha-steroid 4-dehydrogenase 2 (Rattus norvegicus, UniProt P31214); assay: Inhibition of Steroid 5-alpha-reductase type 2 of rat ventral prostate (RVP); format: tissue-based, Prostate gland
T2 sequence (P31214 whole entry): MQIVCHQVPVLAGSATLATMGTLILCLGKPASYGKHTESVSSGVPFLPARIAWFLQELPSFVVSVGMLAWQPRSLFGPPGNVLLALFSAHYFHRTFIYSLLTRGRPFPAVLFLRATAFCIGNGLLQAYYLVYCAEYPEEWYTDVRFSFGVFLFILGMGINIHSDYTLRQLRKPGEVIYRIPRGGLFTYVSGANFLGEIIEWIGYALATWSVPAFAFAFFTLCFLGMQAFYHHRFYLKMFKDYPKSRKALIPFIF
In short: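 Type 2 source: rat ventral prostate homogenized in citrate buffer pH 5.5, 105000g pellet. About 250 μg protein incubated 30 min at 37 °C in 40 mM citrate pH 5.5 with 200 μM NADPH, 0.21 μM [1,2-³H]testosterone and 2% DMSO. NaOH stop, ether extraction, radio-HPLC of T/DHT. Result given as % inhibition at 10 μM or IC50, run in duplicate.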

[7] = molecular target: T3, 3-oxo-5-alpha-steroid 4-dehydrogenase 1 (Rattus norvegicus, UniProt P24008); assay: Inhibition of Steroid 5-alpha-reductase type I from rat ventral prostate (RVP); format: tissue-based, Prostate gland
T3 sequence (P24008 whole entry): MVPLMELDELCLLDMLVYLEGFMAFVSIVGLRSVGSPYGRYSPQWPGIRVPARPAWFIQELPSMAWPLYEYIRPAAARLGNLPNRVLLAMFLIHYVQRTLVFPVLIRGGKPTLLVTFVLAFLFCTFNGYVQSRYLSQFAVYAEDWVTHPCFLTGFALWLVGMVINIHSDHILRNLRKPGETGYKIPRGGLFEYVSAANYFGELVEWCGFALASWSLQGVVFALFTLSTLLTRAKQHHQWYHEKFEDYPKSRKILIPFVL
In short: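 Rat ventral prostate 105000g pellet made in 20 mM phosphate pH 6.6 with […] and 1 mM DTT at 0–4 °C. About 250 μg protein incubated 30 min at 37 °C in 40 mM phosphate pH 6.6 with 200 μM NADPH, 0.21 μM [1,2-³H]testosterone and 2% DMSO. Ether extraction, radio-HPLC of T and DHT. % inhibition at 10 μM or IC50; duplicates.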

[8] = molecular target: T4, 3-oxo-5-alpha-steroid 4-dehydrogenase 1 (Homo sapiens, UniProt P18405); assay: In vitro inhibitory activity against Steroid 5-alpha-reductase type I of human DU 145 prostatic tumor cell line
T4 sequence (P18405 whole entry): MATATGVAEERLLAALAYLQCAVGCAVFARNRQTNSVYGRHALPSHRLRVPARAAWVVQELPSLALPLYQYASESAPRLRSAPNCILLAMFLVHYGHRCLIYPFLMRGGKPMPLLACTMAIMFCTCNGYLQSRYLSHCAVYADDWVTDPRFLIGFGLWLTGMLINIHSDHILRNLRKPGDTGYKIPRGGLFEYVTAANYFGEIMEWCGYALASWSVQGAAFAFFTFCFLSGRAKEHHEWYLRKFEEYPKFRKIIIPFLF
In short: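 Intact human prostatic carcinoma DU145 cells (type 1 enzyme source), seeded at 180 000 cells/well and left to adhere overnight, incubated 6 h at 37 °C in 5% CO2 with compound in DMSO in complete medium; substrate tritiated androstenedione 5 nM. Medium extracted with diethyl ether, steroids separated by radio-HPLC. Screened at 10 μM, duplicate; product formed as % of uninhibited control.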

[9] = system: Rattus norvegicus; assay: In vivo ventral prostate weights in juvenile castrated rats treated with testosterone propionate (11.3 mg/kg) compound, by oral administration; format: functional, Prostate gland; in short: as §1
[10] = system: Rattus norvegicus; assay: Mean percentage of inhibition of the T-induced hypertrophic response was calculated according to the equation %inhibition = 100 x (Ct-D)/(Ct-Cc) at a dose 11.3 mg/kg by oral administration; format: functional; in short: as §1
[11] = system: Rattus norvegicus; assay: Mean percentage of inhibition of the T-induced hypertrophic response was calculated according to the equation %inhibition = 100 x (Ct-D)/(Ct-Cc) at a dose 11.3 mg/kg by subcutaneous administration; format: functional; details: sc; in short: as §1
[12] = system: Rattus norvegicus; assay: In vivo ventral prostate weights in juvenile castrated rats treated with testosterone propionate (1 mg/kg); format: functional, Prostate gland; in short: as §1
[13] = system: Rattus norvegicus; assay: Mean percentage of inhibition of the T-induced hypertrophic response was calculated according to the equation %inhibition = 100 x (Ct-D)/(Ct-Cc) at a dose 12.2 mg/kg by subcutaneous administration; format: functional; details: sc; in short: as §1

For `CC(C)(C)NC(=O)C1CC[C@@]2(C)[C@@H]3CC[C@H]4NC(=O)C=C[C@]4(C)[C@H]3CC[C@]12C.CCC(=O)O[C@H]1CC[C@H]2[C@@H]3CCC4=CC(=O)CC[C@]4(C)[C@H]3CC[C@]12C` (stereo not given in full), the Weight [1] was 20.5 (mg of prostate) (100g of body weight)-1 and the inhibition in vivo at 1 mg/kg [2] was 76%.
With `CCC(=O)O[C@H]1CC[C@H]2[C@@H]3CCC4=CC(=O)CC[C@]4(C)[C@H]3CC[C@]12C.O=C(O)c1ccc(C=C2CCN(C(=O)C(C3CCCCC3)C3CCCCC3)CC2)c(F)c1` the Weight [3] was 28.6 (mg of prostate) (100g of body weight)-1 and the inhibition in vivo at 11.8 mg/kg [4] was 47%.
In the case of `CC(C)(C)NC(=O)[C@H]1CC[C@H]2[C@@H]3CC[C@H]4NC(=O)C=C[C@]4(C)[C@H]3CC[C@]12C` [FINASTERIDE], the IC50 [5] is reported as 0.005 µM, the IC50 [6] is reported as 0.011 µM and the IC50 [7] is reported as 0.01 µM. For the same molecule, the IC50 [8] was 0.041 µM.
For `CCC(=O)O[C@H]1CC[C@H]2[C@@H]3CCC4=CC(=O)CC[C@]4(C)[C@H]3CC[C@]12C.O=C(O)c1ccc(C=C2CCN(C(=O)C(C3CCCCC3)C3CCCCC3)CC2)cc1`, the Weight [9] was 31.6 (mg of prostate) (100g of body weight)-1, the Weight [3] was 27.9 (mg of prostate) (100g of body weight)-1 and the inhibition in vivo at 11.3 mg/kg [10] was 36%. For the same molecule, the inhibition in vivo at 11.3 mg/kg [11] was 49%.
With `CCC(=O)O[C@H]1CC[C@H]2[C@@H]3CCC4=CC(=O)CC[C@]4(C)[C@H]3CC[C@]12C` [TESTOSTERONE PROPIONATE] the Weight [12] was 41.6 (mg of prostate) (100g of body weight)-1.
With `CCC(=O)O[C@H]1CC[C@H]2[C@@H]3CCC4=CC(=O)CC[C@]4(C)[C@H]3CC[C@]12C.O=C(O)Cc1ccc(C=C2CCN(C(=O)C(C3CCCCC3)C3CCCCC3)CC2)c(F)c1` the Weight [3] was 26.4 (mg of prostate) (100g of body weight)-1 and the inhibition in vivo at 12.2 mg/kg [13] was 55%.
